Source: PubChem BioAssay (several laboratories)
Shown are actives, neighbours in structure and some others; about 2.2% of the full set was active somewhere.
Hck Nef HTS: blocks Nef-activated human Hck kinase. P08631. actives 0.68% (n = 220,000). Recombinant Hck-YEEI plus Nef, Z-Lyte FRET kinase assay. inhibition, % at 20 µM;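 active = Hck-Nef kinase inhibition above about 50%, limit read from the data; inactive = inhibition below that limit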;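 note: 0% = DMSO with Hck plus Nef and 100% = Hck alone without Nef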
Runt-CBFb FRET: blocks binding of human RUNX1 Runt domain to CBFb | Q01196+Q13951 | Cerulean-Runt/Venus-CBFb FRET ratio 530/480, 1 h | inhibition, % at 20 µM | actives 0.46% (n = 220,000) | AID 1496;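 active = inhibition over about 50% at 20 µM in the single-dose screen, limit read from the data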;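 note: 0% = DMSO wells and 100% = excess unlabeled CBFb competitor control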
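Doses: 20 µM compound in 1% DMSO | Material: Cerulean-labeled Runt domain protein | Amount: Each fluorescent fusion protein 100 nM | Schedule: Two 1 h room-temperature incubations shielded from light | Measured by: FRET fluorescence | Evaluation: Loss of energy transfer signal | Controls: Unlabeled CBFb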
PERK inhibitor: inhibitors of human PERK kinase; Q9NZJ5; actives 0.17% (n = 220,000); CHO PERK-DD fusion, SEAP luminescence translation reporter; inhibition, % at 5.6 µM;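 active = inhibition above the mean inhibition of all tested compounds plus 3 SD, set separately per screening campaign, cut at about 2.9% in these data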;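 note: PERK kinase domain activated by AP20187 dimerizer at 100 nM; 0% = DMSO with dimerizer and 100% = rapamycin at 8.4 µM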
eIF4E 4G PPI: inhibitors of eIF4E and eIF4G interaction in translation initiation | P63073+Q04637 | TR-FRET eIF4E-eIF4GI(517-606) binding, 2 h | inhibition, % at 21.7 µM | actives 0.37% (n = 220,000);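 active = inhibition above about 30%, limit read from the data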;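 note: 0% = full FRET control wells and 100% = background wells lacking eIF4GI fragment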
Runt-SMMHC FRET: inhibitors of human RUNX1 Runt domain binding to CBFb-SMMHC | inhibition, % at 20 µM | Q01196+Q13951 | actives 0.74% (n = 220,000) | Cerulean-Runt/Venus-CBFb-SMMHC FRET ratio 530/480, 1 h;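 active = mean inhibition across duplicate retests at 20 µM reaching about 50%, limit read from the data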;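 note: 0% = DMSO wells and 100% = wells with excess untagged CBFb-SMMHC; inhibitors lower the FRET ratio by blocking Runt binding to CBFb-SMMHC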
RanGTP-Impb inh: inhibitors of RanGTP-importin-beta interaction, primary screen, biochemical, FRET, CFP-Ran, YFP-importin-beta, homogeneous; cell-free CFP-Ran/YFP-importin-beta FRET ratio; inhibition, % (test concentration not listed); actives 1.1% (n = 300,000); AID 2216;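 active = more than half of the replicate wells show a fall in the fluorescence ratio signal beyond about 16%, limit read from the data, passing the limit was not always enough; inconclusive = exactly half of the replicate wells pass the set limit; inactive = fewer than half of replicates pass the limit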;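 note: 0% = DMSO wells and 100% = Ran loaded with GDP instead of GTP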
Hck Nef conf: Hck-Nef kinase inhibition, confirmation. shares compounds with Hck Nef HTS. Recombinant Hck-YEEI:Nef, Z-Lyte FRET kinase assay. calls only at 10 µM. actives 28% (n = 1,300);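 active = average inhibition of at least 50%, with Z-scores no higher than 3 in both the phospho-tyrosine peptide and fluorescence counterscreens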
The depositor's hits bear a star; i = inactive; ? = inconclusive; / = not tested or not shown; + = active, no number; [ ] = another dose, or the depositor's remark.

SMILES	Hck Nef HTS	Runt-CBFb FRET	PERK inhibitor	eIF4E 4G PPI	Runt-SMMHC FRET	RanGTP-Impb inh	Hck Nef conf
OC(CN1CCCCC1)Cn1c2ccccc2c2ccccc21 (stereo not drawn)	/	/	/	/	/	5	/
Cn1nccc1C(=O)Nc1sc2c(c1C(N)=O)CCCC2	68*	2	0	-3	-1	-1	i
CCN(CC)c1ccc(/C=N/n2nnnc2N)c(O)c1	57*	9	0	0	19	7	i
COc1cc([N+](=O)[O-])cc(/C=N/NC(=O)C(C)Nc2ccccc2C)c1O (stereo not drawn)	101*	-5	2	1	-1	-2	+
CCc1noc(C)c1C(=O)Nc1cc(S(=O)(=O)N2CCCCC2)ccc1N(C)C	/	/	/	/	/	4	/
COc1ccccc1C(=O)NNC(=O)C(=O)Nc1cccc(Cl)c1C	/	/	/	/	/	-1	/
CCOC(=O)c1c(NC(=O)N/N=C/c2ccc(O)c(OC)c2)sc(C(C)=O)c1C	61*	5	1	-18	-6	-5	i
Cc1ccc(NC(=O)Cn2c(O)c(N=NC(=O)c3cc4ccccc4cc3O)c3ccccc32)cc1	51*	-2	0	28	-12	/	i
CCc1ccc2nc(NC(=O)c3ccc4c(=O)[nH]c(CN5CCOCC5)nc4c3)sc2c1	109*	-12	1	-36	-10	6	+
CC(C)n1cnc2c(Nc3cccc(Cl)c3)nc(NCCCO)nc21	96*	2	/	-3	1	1	+
Cc1ccccc1/C=N/Nc1ncnc2nc[nH]c12	75*	-1	0	5	1	1	+
Brc1ccc(Nc2ncnc3[nH]ncc23)cc1	51*	-2	0	2	0	4	i
CCn1c2ccccc2c(=O)c2ccccc21	142*	20	0	5	91*	145*	/
CCc1ccc(-c2nnn(CCC(=O)OC)n2)cc1	3	0	1	-1	0	6	/
CCCCCn1c(=O)[nH]c2cc(C(=O)NCc3ccc4c(c3)OCO4)ccc2c1=O	3	0	0	-1	-2	-8	/
Cc1nc2ccc3nc(NC(=O)c4ccc5c(c4)OCCO5)sc3c2s1	87*	-1	0	/	-8	3	+
O=C(O)C(Cc1ccccc1)N1C(=O)/C(=C/C=C/c2ccco2)SC1=S (stereo not drawn)	92*	22	0	53*	-23	-3	+
CN1CCc2c(sc(/N=C/c3c[nH]c4ccccc34)c2C#N)C1	27	50	2	4	3	4	/
O=C(O)c1ccc(N/N=C/c2ccc(-c3ccccc3)cc2)cc1	33	3	1	3	11	5	/
COc1cc2ncnc(NCc3cccs3)c2cc1OC	57*	-1	2	2	-1	4	i
COc1cccc2cc3c(=O)oc4ccccc4c3nc12	0	-5	2	-6	-11	7	/
CCN(CC)c1nc2ccccc2nc1-n1nc(C)cc1C	103*	7	0	-3	18	?	i
COc1ccc(Cl)cc1S(=O)(=O)N1CCN(C(=O)c2ccco2)CC1	-1	0	0	-5	3	3	/
N#Cc1c(N2CCN(C(=O)c3ccco3)CC2)nc(-c2ccccc2)c2c1CCCC2	10	-4	-1	-4	-2	2	/
O=c1[nH]c(CSc2ncnc3sc(-c4ccccc4)cc23)nc2ccccc12	54*	4	1	10	-21	1	i
SMILES	Hck Nef HTS	Runt-CBFb FRET	PERK inhibitor	eIF4E 4G PPI	Runt-SMMHC FRET	RanGTP-Impb inh	Hck Nef conf
CCOc1cc(/C=C2\N=C(SCC)SC2=O)cc([N+](=O)[O-])c1OC(C)=O	95*	6	0	3	-6	6	+
Cc1ccc(CNC(=O)CSc2ccsc2[N+](=O)[O-])cc1	23	2	1	-2	0	2	/
CC(=O)N=c1sc2c3ccccc3ccc2n1C	0	0	0	5	0	-5	/
CCCCCCCCCC(=O)N/N=C/c1ccc(C)s1	-1	0	1	52*[fluorescence artefact?]	-2	-2	/
CC(=O)Cc1nsc(NC(=O)c2ccc(-c3cc(C(F)(F)F)ccc3Cl)o2)n1	-2	-3	1	-7	3	1	/
COc1cc(/C=C(/C#N)C(=O)Nc2ccccc2)ccc1OCc1ccc(C(=O)O)cc1	138*	-5	2	-2	-10	/	+
Cc1c2c(n3c(nc4ccccc43)c1C#N)N(CCN(C)C)CC2	55*	19	1	4	91*	-2	i
O=C(Cc1cccc2ccccc12)Nc1c(F)cccc1F	/	/	/	/	/	1	/
COC(=O)c1c(NC(=O)C2CCCCC2C(=O)O)sc2c1CCCCC2 (stereo not drawn)	15	2	0	-5	-3	0	/
CC(/C=C1\SC(=S)N(NS(=O)(=O)c2ccc(C)cc2)C1=O)=C\c1ccccc1	99*	-6	2	-1	-5	0	+
NC(=O)c1c(NC(=O)C2COc3ccccc3O2)sc2c1CCN(Cc1ccccc1)C2 (stereo not drawn)	25	110*	0	-4	137*	-3	/
Cc1nc2ccccc2c(=O)n1CCCN1CCOCC1	17	0	1	0	-1	0	/
COc1ccc(/C=c2/sc3n(c2=O)C(c2ccccc2OC)C2=C(N=3)c3ccccc3CC2)cc1O (stereo not drawn)	-1	-4	0	-2	-30	-31	/
COc1ccc(-c2csc(NC(=O)CSc3nc(C)nc4sc(C(=O)O)c(C)c34)n2)cc1	96*	9	1	4	-5	2	+
COc1ccccc1N=C1SC(C(=O)Nc2ccc(F)cc2)CC(=O)N1C (stereo not drawn)	13	-1	0	2	5	1	/
N#C/C(=C\c1ccncc1)c1nc2ccccc2[nH]1	-23	4	0	3	-11	7	/
O=C(CN(c1ccccc1F)S(=O)(=O)c1ccccc1)Nc1ccccc1C(=O)N1CCOCC1	-5	2	1	-3	-4	-5	/
COc1ccc(-c2noc(CSc3nc(-c4ccccc4)cc(=O)[nH]3)n2)cc1OC	54*	-3	1	/	0	0	i
